In brackets after ≈: the same amount, converted by molar mass.
Columns and labels:
BEAS-2B = test: Cytotoxicity against human BEAS2B cells after 48 hrs by PrestoBlue staining based fluorescence assay; type: cell-based
How it was run: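 Uninfected BEAS-2B cells were exposed to compound for 48 h at 37°C. PrestoBlue was added and incubated 90 min at 37°C, then fluorescence was read (ex 560 nm, em 590 nm). Cytotoxic was defined as metabolic activity <70% of vehicle control. Highest concentration assessed for cytotoxicity was 90 µM, and CC50 came from four-parameter variable slope regression.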

[1] = Selectivity index, ratio of CC50 for human BEAS2B cells to EC50 for inhibition of recombinant mkate-tagged-Respiratory syncytial virus-A2-L19F RNA-dependent RNA polymerase complex D489E mutant in human BEAS2B cells infected with Respiratory syncytial virus-A2-L19F; type: toxicity, cell-based; conditions: read-out: Ratio CC50/EC50
How it was run: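 SI is CC50/EC50 in BEAS-2B cells. EC50 came from reporter RSV dose-response, 3-fold dilutions, top 10 µM. […] Both values from four-parameter variable-slope regression.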

[2] = Inhibition of recombinant Respiratory syncytial virus-A2-L19F RNA-dependent RNA polymerase complex D489E mutant transfected with firefly luciferase gene at SMASh domain in human BEAS2B cells infected with Respiratory syncytial virus-A2-L19F assessed as reduction in viral replication measured after […] by bioluminescence assay; type: cell-based; conditions: human respiratory syncytial virus, A2-L19F, BEAS-2B
How it was run: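 BEAS-2B cells (1.5×10^4/well) received 3-fold serial compound dilutions prepared in three repeats (top concentration 10 µM) and were infected with firefly-luciferase/SMASh reporter RSV-A2-L19F D489E (MOI 0.1). Luminescence was converted to % inhibition against four-replicate positive and negative controls per plate. EC50 came from four-parameter variable-slope regression.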

[3] = Retention time of the compound at 80 uM by LC-MS analysis
Liver [4] = test: Stability in mouse liver microsomes at 1 uM in absence of NADPH after 2 hrs by LC-MS analysis; type: ADME, microsome
How it was run: (§1)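 Test article at 1 µM final was incubated in triplicate at 37°C with shaking (150 rpm) with mouse or human liver S9 or microsomes (0.5 mg total protein), with Phase I oxidation and Phase II glucuronidation cofactors. Cofactor-free and microsome-free controls were run, sampled only at 0 and 120 min. Other sampling was at 0, 15, 30, 60 and 120 min into organic internal standard solution.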

Liver [5] = test: Drug metabolism in mouse liver microsomes assessed as metabolite M1 formation at 80 uM after 2 hrs by LC-MS analysis; type: ADME, microsome
How it was run: (§2)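 Metabolite identification used 80 µM test article incubated in triplicate with mouse liver microsomes (0.5 mg total protein) plus Phase I oxidation and Phase II glucuronidation cofactors, at 37°C with shaking at 150 rpm. Aliquots were taken at 0, 15, 30, 60 and 120 min and mixed with organic internal standard solution.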

Liver [6] = test: Drug metabolism in mouse liver microsomes assessed as metabolite M2 formation at 80 uM after 2 hrs by LC-MS analysis; type: ADME, microsome; how it was run: as §2
Liver [7] = test: Drug metabolism in mouse liver microsomes assessed as metabolite M3 formation at 80 uM after 2 hrs by LC-MS analysis; type: ADME, microsome; how it was run: as §2
Liver [8] = test: Drug metabolism in mouse liver microsomes assessed as metabolite M4 formation at 80 uM after 2 hrs by LC-MS analysis; type: ADME, microsome; how it was run: as §2
Liver [9] = test: Half life in mouse liver S9 fraction at 1 uM by LC-MS analysis; type: ADME, tissue-based; conditions: s9, 1 µM; how it was run: as §1
Liver [10] = test: Half life in human liver microsomes at 1 uM by LC-MS analysis; type: ADME, microsome; how it was run: as §1
Liver [11] = test: Half life in mouse liver microsomes at 1 uM in presence of NADPH by LC-MS analysis; type: ADME, microsome; how it was run: as §1
[12] = Aqueous solubility of the compound in phosphate buffered saline at pH 7.4 after 90 mins by laser nephelometric method; type: physicochemical
How it was run: (§3)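 Stocks of 30 mg/mL in DMSO were serially diluted in DMSO, then into buffer to final 300 down to 1.5 µg/mL at 1% final DMSO. Diluent was PBS for pH 7.4 and citrate buffer for pH 3 and 5. Plates stood 90 min at ambient temperature. Forward-scatter laser nephelometry gave the concentration at which precipitation began.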

[13] = Aqueous solubility of the compound in citrate buffer at pH 5 after 90 mins by laser nephelometric method; type: physicochemical; how it was run: as §3
[14] = Aqueous solubility of the compound in citrate buffer at pH 3 after 90 mins by laser nephelometric method; type: physicochemical; how it was run: as §3
[15] = Inhibition of recombinant mkate-tagged-Respiratory syncytial virus-A2-L19F RNA-dependent RNA polymerase D489E mutant in human BEAS2B cells infected with Respiratory syncytial virus-A2-L19F assessed as reduction in progeny release measured after 48 hrs postinfection by fluorescence assay based progeny virus yield-based dose-response assay; type: cell-based; conditions: BEAS-2B
How it was run: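 Cells in 12-well format infected with mKate-expressing recRSV-A2-L19F (MOI 0.05 particles/cell) in the presence of serial compound dilutions at 37°C. Cell-associated progeny harvested 48 h post-infection and released by one freeze/thaw cycle. Titres determined by TCID50 titration. Two repeats; EC50 derived by regression.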

[16] = test system: Respiratory syncytial virus; test: Inhibition of Respiratory syncytial virus-A2-L19F RNA-dependent RNA polymerase complex D489E mutant in human BEAS2B cells infected with Respiratory syncytial virus-A2-L19F by firefly luciferase reporter-based RSV minigenome assay; type: cell-based

Structure (SMILES)	CC50 (BEAS-2B) [µM]	selectivity ratio [1]	EC50 [2] [µM]	further results
Cc1ccoc1C(=O)N1CCCn2nc(C(=O)Nc3cccc(F)c3)cc2C1	30	143	0.21	
Cc1ccoc1C(=O)N1CCCn2nc(CNc3ccccc3)cc2C1	10	20	0.5	
Cc1ccoc1C(=O)N1CCCn2nc(S(=O)(=O)Nc3ccccc3)cc2C1			> 10	
Cc1ccc(C(=O)N2CCCn3nc(C(=O)Nc4ccccc4)cc3C2)o1			> 10	
CCc1ccoc1C(=O)N1CCCn2nc(C(=O)Nc3ccccc3)cc2C1	10	14	0.73	
Cc1coc(C(=O)N2CCCn3nc(C(=O)Nc4ccccc4)cc3C2)c1			> 10	
Cc1ccoc1C(=O)N1CCCn2nc(C(=O)Nc3ccc(F)cc3)cc2C1	90	273	0.33	
Cc1ccoc1C(=O)N1CCCn2cc(C(=O)Nc3ccccc3)cc2C1	> 90	> 28	3.19	
Cc1cccc(NC(=O)c2cc3n(n2)CCCN(C(=O)c2occc2C)C3)c1	3.3	12	0.28	
Cc1ccoc1C(=O)N1CCCn2nc(C(=O)Cc3ccccc3)cc2C1	5.5	79	0.07	Retention time [3]: 12.9 min; Stability (Liver [4]): Stable; Drug metabolism (Liver [5]): Metabolite_Detected; Drug metabolism (Liver [6]): Metabolite_Detected; Drug metabolism (Liver [7]): Metabolite_Detected; Drug metabolism (Liver [8]): Metabolite_Detected; t1/2 (Liver [9]): 20 min; t1/2 (Liver [10]): 42 min; t1/2 (Liver [11]): 20 min; solubility kinetic at 1.5 h [12]: 18 µg/mL (≈ 49.5 µM); solubility kinetic at 1.5 h [13]: 18 µg/mL (≈ 49.5 µM); solubility kinetic at 1.5 h [14]: < 15 µg/mL
Cc1ccoc1C(=O)N1CCCn2nc(C(=O)Nc3ccncn3)cc2C1	16.6	11	1.53	
COc1cccc(NC(=O)c2cc3n(n2)CCCN(C(=O)c2occc2C)C3)c1	30	56	0.54	
O=C(Nc1ccccc1)c1cc2n(n1)CCCN(C(=O)c1ccco1)C2			7.1	
Cc1ccoc1C(=O)N1CCCn2nc(NS(=O)(=O)c3ccccc3)cc2C1			> 10	
COc1ccccc1NC(=O)c1cc2n(n1)CCCN(C(=O)c1occc1C)C2	3.3	11	0.31	solubility kinetic at 1.5 h [12]: 28 µg/mL (≈ 71 µM); solubility kinetic at 1.5 h [13]: 43 µg/mL (≈ 109 µM); solubility kinetic at 1.5 h [14]: 48 µg/mL (≈ 122 µM)
Cn1c(=O)n(C)c2cc(Cn3cnc(-c4ccccc4)c3C3CC3)ccc21				EC50 [15]: 0.17 µM; inhibition [16]: Dose-dependent effect
O=C(Nc1ccccc1)c1cc2n(n1)CCCN(C(=O)c1ccncn1)C2			> 10	
Cc1ccccc1NC(=O)c1cc2n(n1)CCCN(C(=O)c1occc1C)C2	1.1	8	0.14	
O=C(Nc1ccccc1)c1cc2n(n1)CCCN(C(=O)c1occc1-c1ccccc1)C2			> 10	
Cc1ccoc1C(=O)N1CCCn2nc(C(=O)Nc3ccc(F)cc3F)cc2C1	5	83	0.06	
Cc1c(C(=O)N2CCCn3nc(C(=O)Nc4ccccc4)cc3C2)oc2ccccc12			10	
Cc1ccoc1CN1CCCn2nc(C(=O)Nc3ccccc3)cc2C1			> 10	

— ChEMBL document CHEMBL4007453, “Identification of Non-Nucleoside Inhibitors of the Respiratory Syncytial Virus Polymerase Complex” (J Med Chem, 2017)
